Source: ChEMBL document CHEMBL3877306, “Triazole Ureas Act as Diacylglycerol Lipase Inhibitors and Prevent Fasting-Induced Refeeding” (J Med Chem, 2017)
pIC50: −log10 of the molar value.

Legend:
Mus musculus = organism: Mus musculus; assay: Selectivity ratio of IC50 for ABHD6 in mouse brain membrane proteome to IC50 for DAGLalpha in mouse brain membrane proteome; type: cell membranes
Procedure, shortened: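 Ratio of DAGLα and ABHD6 […] values, both from competitive gel ABPP in mouse brain membrane proteome. Inhibitor was preincubated 30 min at r.t., then MB064 (250 nM final) was added for 20 min. Band intensities were normalized to vehicle and fitted with a variable-slope curve. n = 3.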

[1] = biological target: T1, Monoacylglycerol lipase ABHD6 (Mus musculus, UniProt Q8R2Y0); assay: Inhibition of MB064 probe binding to ABHD6 in mouse brain membrane proteome preincubated for 30 mins followed by MB064 probe addition measured after 20 mins by gel-based competitive activity based protein profiling assay; type: cell membranes
T1 sequence (Q8R2Y0 whole entry): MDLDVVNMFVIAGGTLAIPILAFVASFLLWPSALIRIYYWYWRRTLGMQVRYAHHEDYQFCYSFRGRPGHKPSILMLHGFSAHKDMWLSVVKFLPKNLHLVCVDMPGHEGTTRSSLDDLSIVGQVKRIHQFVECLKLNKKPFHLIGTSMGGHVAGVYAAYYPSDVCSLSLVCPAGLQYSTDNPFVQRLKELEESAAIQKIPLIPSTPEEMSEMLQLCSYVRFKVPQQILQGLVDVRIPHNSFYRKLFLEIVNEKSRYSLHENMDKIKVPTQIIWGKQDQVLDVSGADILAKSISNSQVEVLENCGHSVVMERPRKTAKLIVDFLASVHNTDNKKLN
Procedure, shortened: (§1)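 Mouse brain membrane proteome (2 mg/mL) preincubated with inhibitor or DMSO vehicle for 30 min at r.t., then labelled with MB064 at 250 nM final for 20 min at r.t. and quenched in Laemmli buffer. Fluorescent bands were quantified against vehicle set to 100%, and IC50 was taken from a variable-slope log(inhibitor) vs normalized response fit. n = 3.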

[2] = biological target: T2, Diacylglycerol lipase-alpha (Mus musculus, UniProt Q6WQJ1); assay: (§2) Inhibition of MB064 probe binding to DAGLalpha in mouse brain membrane proteome preincubated for 30 mins followed by MB064 probe addition measured after 20 mins by gel-based competitive activity based protein profiling assay; type: cell membranes; procedure, shortened: as §1
T2 sequence (Q6WQJ1 whole entry): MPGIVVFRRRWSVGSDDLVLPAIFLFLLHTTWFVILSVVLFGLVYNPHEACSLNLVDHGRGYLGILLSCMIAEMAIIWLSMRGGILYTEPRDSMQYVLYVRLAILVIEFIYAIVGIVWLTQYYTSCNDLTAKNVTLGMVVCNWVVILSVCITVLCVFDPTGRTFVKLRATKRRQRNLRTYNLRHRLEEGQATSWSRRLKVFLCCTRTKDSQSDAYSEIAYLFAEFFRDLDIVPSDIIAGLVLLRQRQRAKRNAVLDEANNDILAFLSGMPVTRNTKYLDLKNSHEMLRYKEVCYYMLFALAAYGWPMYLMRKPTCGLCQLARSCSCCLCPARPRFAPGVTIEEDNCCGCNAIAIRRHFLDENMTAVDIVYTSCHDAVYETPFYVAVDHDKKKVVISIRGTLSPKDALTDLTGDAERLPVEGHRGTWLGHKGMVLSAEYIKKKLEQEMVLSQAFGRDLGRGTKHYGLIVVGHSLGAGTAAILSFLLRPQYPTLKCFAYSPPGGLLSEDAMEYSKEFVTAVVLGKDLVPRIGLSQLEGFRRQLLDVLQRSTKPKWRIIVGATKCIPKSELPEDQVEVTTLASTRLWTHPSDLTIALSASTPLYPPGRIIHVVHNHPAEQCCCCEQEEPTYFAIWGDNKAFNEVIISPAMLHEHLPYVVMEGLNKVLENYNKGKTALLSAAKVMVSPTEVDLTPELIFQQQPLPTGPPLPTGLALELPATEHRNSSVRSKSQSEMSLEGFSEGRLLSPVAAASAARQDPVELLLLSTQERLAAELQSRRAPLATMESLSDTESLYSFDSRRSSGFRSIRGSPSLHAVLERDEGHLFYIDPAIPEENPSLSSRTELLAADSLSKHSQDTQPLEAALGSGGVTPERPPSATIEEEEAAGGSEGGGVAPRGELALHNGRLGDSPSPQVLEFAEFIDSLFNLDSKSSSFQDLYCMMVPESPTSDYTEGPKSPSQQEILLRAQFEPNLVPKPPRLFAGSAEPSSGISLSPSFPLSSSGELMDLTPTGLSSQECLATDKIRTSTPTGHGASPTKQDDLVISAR

[3] = biological target: T3, Diacylglycerol lipase-alpha (Mus musculus) (UniProt Q6WQJ1); assay: as §2; type: cell membranes; procedure, shortened: as §1
T3 sequence (whole entry): T2 sequence (Q6WQJ1 whole entry)

[4] = biological target: T4, Monoacylglycerol lipase ABHD6 (Homo sapiens, UniProt Q9BV23); assay: Inhibition of human ABHD6 using 2-AG as natural substrate by fluorescence based assay
T4 sequence (Q9BV23 whole entry): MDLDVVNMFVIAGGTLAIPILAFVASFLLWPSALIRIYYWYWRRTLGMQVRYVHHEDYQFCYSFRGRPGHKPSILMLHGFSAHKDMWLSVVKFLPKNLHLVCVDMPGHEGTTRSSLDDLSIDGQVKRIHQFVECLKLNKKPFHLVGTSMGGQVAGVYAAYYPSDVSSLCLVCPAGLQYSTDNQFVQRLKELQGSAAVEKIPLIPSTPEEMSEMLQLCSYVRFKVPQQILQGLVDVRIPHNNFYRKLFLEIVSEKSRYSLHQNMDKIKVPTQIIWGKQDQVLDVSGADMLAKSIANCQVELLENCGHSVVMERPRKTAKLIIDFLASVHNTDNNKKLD
Procedure, shortened: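 Coupled fluorescence assay: 2-AG hydrolysis detected via glycerol kinase, glycerol-3-phosphate oxidase and HRP (0.2 U/mL each), 0.125 mM ATP and 10 µM Amplifu Red. Conditions: 25 µM 2-AG, 0.5% acetonitrile, 5% DMSO, ABHD6 membrane protein 40 µg/mL final. n = 4.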

[5] = biological target: T5, Diacylglycerol lipase-alpha (Homo sapiens, UniProt Q9Y4D2); assay: Inhibition of full length recombinant human DAGLalpha expressed in HEK293T cell membranes using PNP butyrate as substrate by colorimetric assay; design: species or system HEK-293T
T5 sequence (Q9Y4D2 whole entry): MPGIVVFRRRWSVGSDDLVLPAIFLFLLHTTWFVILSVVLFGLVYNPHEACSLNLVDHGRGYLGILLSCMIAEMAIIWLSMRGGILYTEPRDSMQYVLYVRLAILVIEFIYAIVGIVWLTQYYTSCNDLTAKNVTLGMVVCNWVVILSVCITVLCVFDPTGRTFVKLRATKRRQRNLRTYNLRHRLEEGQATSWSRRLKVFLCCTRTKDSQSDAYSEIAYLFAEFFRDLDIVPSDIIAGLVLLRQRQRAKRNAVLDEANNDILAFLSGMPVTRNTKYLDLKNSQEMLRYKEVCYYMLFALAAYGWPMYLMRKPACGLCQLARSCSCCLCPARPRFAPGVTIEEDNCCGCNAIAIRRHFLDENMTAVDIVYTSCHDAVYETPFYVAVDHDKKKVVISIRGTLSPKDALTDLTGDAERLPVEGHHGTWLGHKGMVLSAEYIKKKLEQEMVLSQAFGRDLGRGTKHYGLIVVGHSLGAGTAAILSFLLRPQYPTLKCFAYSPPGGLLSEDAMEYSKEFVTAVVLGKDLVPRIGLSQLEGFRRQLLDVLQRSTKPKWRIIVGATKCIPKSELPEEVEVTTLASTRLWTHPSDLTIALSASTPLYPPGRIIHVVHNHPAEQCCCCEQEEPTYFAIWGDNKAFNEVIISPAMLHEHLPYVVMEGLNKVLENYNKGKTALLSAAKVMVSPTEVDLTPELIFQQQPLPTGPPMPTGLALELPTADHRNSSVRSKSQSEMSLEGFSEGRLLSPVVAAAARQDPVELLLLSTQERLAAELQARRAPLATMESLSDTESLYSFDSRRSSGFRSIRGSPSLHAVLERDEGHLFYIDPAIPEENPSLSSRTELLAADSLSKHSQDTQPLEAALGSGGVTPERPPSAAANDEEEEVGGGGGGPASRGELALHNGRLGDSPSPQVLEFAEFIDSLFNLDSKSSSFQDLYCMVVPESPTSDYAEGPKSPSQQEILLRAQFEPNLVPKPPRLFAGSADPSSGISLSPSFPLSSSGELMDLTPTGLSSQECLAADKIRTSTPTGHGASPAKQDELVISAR
Procedure, shortened: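 Membranes from HEK293T cells transiently transfected with human DAGLα (PEI transfection, harvested at 72 h), used at 0.05 µg/µL final protein in 50 mM HEPES pH 7.2. Activity was read colorimetrically from para-nitrophenylbutyrate hydrolysis. n = 4, mean ± SEM.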

Compound: CO[C@H]1CC[C@H](Cc2ccccc2)N(C(=O)n2ncc(C(O)(c3ccc(F)cc3)c3ccc(F)cc3)n2)C1
- Ratio IC50 (Mus musculus): 5
- pIC50 [1]: 6.40
- pIC50 [2]: 7.10
- inhibition [3]: Dose-dependent effect
- pIC50 [4]: 6.90
- pIC50 [5]: 8.10

Compound: CC(C)(O)c1cnn(C(=O)N2CCCCC2Cc2ccccc2)n1 (stereo not given)
- pIC50 [4]: < 5.00
- pIC50 [5]: 5.30

Compound: O=C(N1C[C@@H](O)C=C[C@@H]1Cc1ccccc1)n1ncc(C(O)(c2ccc(F)cc2)c2ccc(F)cc2)n1
- pIC50 [4]: 6.60
- pIC50 [5]: 7.70

Compound: COc1cccc(CC2CCCCN2C(=O)n2ncc(C(O)(c3ccc(F)cc3)c3ccc(F)cc3)n2)c1 (stereo not given)
- pIC50 [4]: 6.80
- pIC50 [5]: 8.50

Compound: CCC1CCCCN1C(=O)n1ncc(-c2ccc(-c3ccccc3)cc2)n1 (stereo not given)
- pIC50 [5]: 5.40

Compound: COC(c1ccc(F)cc1)(c1ccc(F)cc1)c1cnn(C(=O)N2CCCCC2Cc2ccccc2)n1 (stereo not given)
- pIC50 [4]: < 5.00
- pIC50 [5]: 7.90

Compound: O=C(N1CCCCC1COc1ccc(F)cc1)n1ncc(C(O)(c2ccc(F)cc2)c2ccc(F)cc2)n1 (stereo not given)
- pIC50 [4]: 6.70
- pIC50 [5]: 8.30

Compound: O=C(N1CCCCC1Cc1ccccc1)n1ncc(C(O)(C2CCCCC2)C2CCCCC2)n1 (stereo not given)
- pIC50 [4]: 5.10
- pIC50 [5]: 7.00

Compound: O=C(N1CCCCC1Cc1ccccc1)n1ncc(C(O)(c2ccccn2)c2ccccn2)n1 (stereo not given)
- pIC50 [4]: 5.50
- pIC50 [5]: 6.80

Compound: O=C(N1CCCCC1COc1ccccc1)n1ncc(C(O)(c2ccc(F)cc2)c2ccc(F)cc2)n1 (stereo not given)
- pIC50 [4]: 6.70
- pIC50 [5]: 8.30

Compound: O=C(N1CCCCC1COc1ccccc1)n1ncc(C(O)(c2ccccc2)c2ccccc2)n1 (stereo not given)
- pIC50 [4]: 6.80
- pIC50 [5]: 8.10

Compound: COc1ccc(CC2CCCCN2C(=O)n2ncc(C(O)(c3ccc(F)cc3)c3ccc(F)cc3)n2)cc1 (stereo not given)
- pIC50 [4]: 6.60
- pIC50 [5]: 8.30

Compound: O=C(N1C[C@H](O)CC[C@@H]1Cc1ccccc1)n1ncc(C(O)(c2ccc(F)cc2)c2ccc(F)cc2)n1
- pIC50 [4]: 6.80
- pIC50 [5]: 7.70

Compound: O=C(N1C[C@@H](O)CC[C@@H]1Cc1ccccc1)n1ncc(C(O)(c2ccc(F)cc2)c2ccc(F)cc2)n1
- pIC50 [4]: 6.70
- pIC50 [5]: 5.20

Compound: CC(O)(c1ccccc1)c1cnn(C(=O)N2CCCCC2Cc2ccccc2)n1 (stereo not given)
- pIC50 [4]: 5.50
- pIC50 [5]: 6.40

Compound: O=C(N1C[C@@H](OCC2CC2)CC[C@@H]1Cc1ccccc1)n1ncc(C(O)(c2ccc(F)cc2)c2ccc(F)cc2)n1
- Ratio IC50 (Mus musculus): 145
- pIC50 [1]: < 5.00
- pIC50 [2]: 7.10
- inhibition [3]: Dose-dependent effect
- pIC50 [4]: 5.60
- pIC50 [5]: 7.70

Compound: O=C(N1C[C@H](OCC2CC2)CC[C@@H]1Cc1ccccc1)n1ncc(C(O)(c2ccc(F)cc2)c2ccc(F)cc2)n1
- Ratio IC50 (Mus musculus): 160
- pIC50 [1]: 6.50
- pIC50 [2]: 8.70
- inhibition [3]: Dose-dependent effect
- pIC50 [4]: 7.40
- pIC50 [5]: 9.20

Compound: O=C(N1CCCCC1Cc1ccccc1)n1ncc(C(O)(c2ccc(F)cc2)c2ccc(F)cc2)n1 (stereo not given)
- pIC50 [4]: 7.60
- pIC50 [5]: 9.00

Compound: O=C(N1CCCC[C@@H]1Cc1ccccc1)n1ncc(C(O)(c2ccc(F)cc2)c2ccc(F)cc2)n1
- pIC50 [5]: 9.10

Compound: O=C(N1CCCCC1Cc1ccccc1)n1ncc(C2(O)CCCCC2)n1 (stereo not given)
- pIC50 [4]: 5.50
- pIC50 [5]: 5.80

Compound: CO[C@@H]1CC[C@H](Cc2ccccc2)N(C(=O)n2ncc(C(O)(c3ccc(F)cc3)c3ccc(F)cc3)n2)C1
- Ratio IC50 (Mus musculus): 25
- pIC50 [1]: 7.30
- pIC50 [2]: 8.70
- inhibition [3]: Dose-dependent effect
- pIC50 [4]: 7.30
- pIC50 [5]: 9.10

Compound: O=C(N1CCCCC1COc1ccc(F)cc1)n1ncc(C(O)(c2ccccc2)c2ccccc2)n1 (stereo not given)
- pIC50 [4]: 6.60
- pIC50 [5]: 8.20

Compound: O=C(N1C[C@H](O)C=C[C@@H]1Cc1ccccc1)n1ncc(C(O)(c2ccc(F)cc2)c2ccc(F)cc2)n1
- pIC50 [4]: 7.40
- pIC50 [5]: 7.90
